RGS4 act: RGS4 potentiators or activators, primary screen, cell-based, HEK293 M3R inducible RGS4, calcium flux | carbachol calcium flux Fluo4; active compounds read low | B-score at 10 µM | hit rate 0.92% among 310,000;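 active = B-score of the integrated calcium signal more than 4 SD below the library mean, with starting fluorescence not abnormally high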;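 note: negative B-score means reduced calcium response which marks RGS4 activation or potentiation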
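test system = HEK293 cells with stable M3R and inducible RGS4 | schedule = recording 10 s baseline at 1 Hz, 100 s post-agonist | technique = Fluo4-AM (2 µM) calcium-flux fluorescence, kinetic read | measure = Agonist-evoked peak-minus-minimum fluorescence over baseline, integrated ratio, B score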
RGS4 inh: RGS4 inhibitors, primary screen, cell-based, HEK293 M3R inducible RGS4, calcium flux; Fluo-4 calcium flux; active compounds read high; triggered by carbachol at its EC20; hit rate 0.45% among 310,000; B-score at 10 µM;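 active = B-score, a plate-corrected calcium signal, over three deviations above library mean, with baseline fluorescence within five deviations of library mean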;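 note: RGS4 expression induced by doxycycline in cells with stable M3 receptor; B-score is computed from the integrated fluorescence ratio over baseline after carbachol; higher B-score means a larger calcium signal and so more RGS4 inhibition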
Target sequence (P49798 whole entry, looked up): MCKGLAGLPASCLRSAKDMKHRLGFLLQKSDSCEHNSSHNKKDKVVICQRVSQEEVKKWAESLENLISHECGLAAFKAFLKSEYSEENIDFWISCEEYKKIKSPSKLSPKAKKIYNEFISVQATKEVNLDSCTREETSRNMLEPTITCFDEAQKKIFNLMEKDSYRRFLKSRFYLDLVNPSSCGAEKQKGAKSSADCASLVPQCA
MrgX1 allo act: positive allosteric modulators of MrgX1, primary screen, HEK293 cells, Fluo-4 calcium flux. Mas-related G-protein coupled receptor member X1 (Homo sapiens), Q96LB2. FDSS; active compounds read high. B-score at 10 µM. hit rate 0.63% among 310,000;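 active = plate-corrected calcium response at least 3 library SD above typical, normal starting fluorescence, not activating the receptor alone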;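 note: compound read alongside a low EC10 to EC30 dose of BAM8-22 agonist; peak minus trough fluorescence over baseline measured at the second addition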
Target sequence (Q96LB2 whole entry, looked up): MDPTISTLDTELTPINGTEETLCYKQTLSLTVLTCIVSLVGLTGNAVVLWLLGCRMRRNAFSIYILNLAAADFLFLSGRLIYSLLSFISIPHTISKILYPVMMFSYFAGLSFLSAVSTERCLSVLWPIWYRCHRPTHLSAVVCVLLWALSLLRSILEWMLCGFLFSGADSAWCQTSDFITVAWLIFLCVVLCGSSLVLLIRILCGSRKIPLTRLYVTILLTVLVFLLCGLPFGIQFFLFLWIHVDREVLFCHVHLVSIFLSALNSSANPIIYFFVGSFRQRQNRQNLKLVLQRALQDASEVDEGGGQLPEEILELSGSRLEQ
MrgX1 ag: agonists of human MrgX1 receptor, primary screen, HEK293 cells, Fluo-4 calcium flux. Mas-related G-protein coupled receptor member X1 (Homo sapiens), Q96LB2. Fluo-4 calcium fluorescence, agonist mode; active compounds read high. B-score at 10 µM. hit rate 0.44% among 310,000. AID 588627, 2011;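 active = calcium response B-score plate-corrected fluorescence ratio at least 3 library SD, with starting fluorescence B-score inside 5 SD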
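Material: MrgX1-expressing HEK293 cells; input: 15,000 cells per well; doses: test compound given as first of three sequential additions; schedule: overnight plating before 1 h dye loading; technique: Fluo-4 NW calcium-flux fluorescence, kinetic read; evaluation: baseline-normalised fluorescence change ratio, B-scored; control set: plate-wise positive and negative controls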
MrgX1 antag: antagonists of human MrgX1 receptor, primary screen, HEK293 cells, Fluo-4 calcium flux. Mas-related G-protein coupled receptor member X1 (Homo sapiens), Q96LB2. BAM8-22 antagonism; active compounds read low. B-score at 10 µM. hit rate 1.3% among 310,000. AID 588676, 2011;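 active = calcium-response B-score plate-corrected more than 3 library SD below zero, starting fluorescence within 5 deviations, no agonist response on first addition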;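 note: peak minus trough fluorescence over baseline after final BAM8-22 challenge near maximal dose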
RGS4 act valid: reduced carbachol calcium response, RGS4-induced M3R cells, confirmation, RGS4 activator project, cell-based, HEK293 M3R/RGS4 inducible, calcium flux, duplicate | inhibition, % at 10 µM | shares compounds with RGS4 act | carbachol calcium flux Fluo4 | hit rate 89% among 1,100;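 active = inhibition above 3 SD of the buffer control wells, cut at about 41% in these data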;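 note: signal is the integrated peak-minus-minimum Fluo4 fluorescence over baseline ratio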
RGS4 act ctr: RGS4 activator counter-screen hit in non-induced cells; shares compounds with RGS4 act; HEK293 M3R non-induced RGS4, Fluo4 calcium flux; after carbachol challenge at its EC90; inhibition, % at 10 µM; hit rate 82% among 1,100;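 active = inhibition exceeding 3 SD of buffer-only control wells, cut at about 26% in these data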;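 note: percent drop in integrated peak-minus-baseline over baseline Fluo4 ratio after carbachol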
The depositor's hits bear a star. The list is not random: actives were taken first. Their share in the collection is about 3.5%.

For CC(C)Cn1c2c(c(O)c(C(=O)Nc3nccs3)c1=O)CCCC2 the results were RGS4 act -7.7*, RGS4 inh inactive, MrgX1 allo act inactive, MrgX1 ag inactive, MrgX1 antag inactive, RGS4 act valid 74* and RGS4 act ctr 41*.
CC(OC(=O)CCN=C1NS(=O)(=O)c2ccccc21)C(=O)Nc1ccc(F)cc1 (stereo not given) was read as RGS4 act inactive, RGS4 inh inactive, MrgX1 allo act inactive, MrgX1 ag inactive and MrgX1 antag inactive.
O=C(CCC1CCCNC1)c1ccccc1 (stereo not given) was read as RGS4 act inactive, RGS4 inh inactive, MrgX1 allo act inactive, MrgX1 ag inactive and MrgX1 antag inactive.
Screening Cc1cc(C)c(NC(=O)COC(=O)C2CCN(c3ccc(C(F)(F)F)cn3)CC2)c(Cl)c1 returned RGS4 act inactive, RGS4 inh inactive, MrgX1 allo act inactive, MrgX1 ag inactive and MrgX1 antag inactive.
CCOC(=O)NN1C(=O)c2ccccc2NC1c1ccc(OC)cc1 (stereo not given) was read as RGS4 act inactive, RGS4 inh inactive, MrgX1 allo act inactive, MrgX1 ag inactive and MrgX1 antag inactive.
Screening O=C(N/N=C/c1ccc(-c2ccccc2[N+](=O)[O-])o1)[C@H]1C[C@@H]1c1ccccc1 returned RGS4 act inactive, RGS4 inh inactive, MrgX1 allo act inactive, MrgX1 ag inactive and MrgX1 antag inactive.
Screening Oc1ccccc1Oc1ncc(Br)c(N2CCOCC2)n1 returned RGS4 act -11*, RGS4 inh inactive, MrgX1 allo act inactive, MrgX1 ag inactive, MrgX1 antag inactive, RGS4 act valid 92* and RGS4 act ctr 64*.
Screening Cc1ccc(-c2c[n+]3c(n2-c2ccccc2)SCC3)cc1 returned RGS4 act inactive, RGS4 inh inactive, MrgX1 allo act inactive, MrgX1 ag inactive and MrgX1 antag inactive.
For CSc1nc(-c2ccccc2)nn1C(=O)c1ccccc1 the results were RGS4 act inactive, RGS4 inh inactive, MrgX1 allo act inactive, MrgX1 ag inactive and MrgX1 antag inactive.
Screening CCOC(=O)C1CCN(S(=O)(=O)c2ccc3c(c2)CC(C)N3C(=O)C2CCC2)CC1 (stereo not given) returned RGS4 act -8.2*, RGS4 inh inactive, MrgX1 allo act inactive, MrgX1 ag inactive, MrgX1 antag inactive, RGS4 act valid 57* and RGS4 act ctr 0.
`COc1ccccc1CCN=C(N)NS(=O)(=O)c1ccccc1F` gave RGS4 act inactive, RGS4 inh inactive, MrgX1 allo act inactive, MrgX1 ag inactive and MrgX1 antag inactive.
Cn1c(=O)[nH]c(=O)c2c1nc(N1CCCCC1)n2CC(O)COc1ccc([N+](=O)[O-])cc1 (stereo not given) was read as RGS4 act inactive, RGS4 inh inactive, MrgX1 allo act inactive, MrgX1 ag inactive and MrgX1 antag inactive.
COc1cc(/C=C2\SC(=S)N(Nc3ccccc3)C2=O)ccc1O was read as RGS4 act inactive, RGS4 inh inactive, MrgX1 allo act inactive, MrgX1 ag inactive and MrgX1 antag inactive.
N#Cc1c(N2CCN(C(=O)c3ccccc3)CC2)nc(-c2ccccc2)c2c1CCCC2 was read as RGS4 act -7.9*, RGS4 inh inactive, MrgX1 allo act inactive, MrgX1 ag inactive, MrgX1 antag inactive, RGS4 act valid 90* and RGS4 act ctr 54*.
`COc1ccc(CNc2nc(-c3cccnc3)nn2C(=O)C(C)C)cc1` gave RGS4 act inactive and RGS4 inh inactive.
For COc1cccc(-c2nc3c(c(SCC(=O)N4CCOCC4)n2)Cc2c(CO)cnc(C)c2O3)c1 the results were RGS4 act -8.1*, RGS4 inh inactive, MrgX1 allo act inactive, MrgX1 ag inactive, MrgX1 antag inactive, RGS4 act valid 40* and RGS4 act ctr 84*.
`Cc1ccc(S(=O)(=O)Nc2cccc(C(=O)NCC(c3ccco3)N(C)C)c2)cc1F` (stereo not given) gave RGS4 act -8.2*, RGS4 inh inactive, MrgX1 allo act inactive, MrgX1 ag inactive, MrgX1 antag inactive, RGS4 act valid 66* and RGS4 act ctr 84*.
For COC(=O)Cc1[nH]n(-c2ccccc2)c(=O)c1C=Nc1ccc(C)cc1 the results were RGS4 act inactive, RGS4 inh inactive, MrgX1 allo act inactive, MrgX1 ag inactive and MrgX1 antag inactive.
COC(=O)c1cc(NC(=O)CSc2nnc(N)s2)ccc1Cl was read as RGS4 act -14*, RGS4 inh inactive, MrgX1 allo act inactive, MrgX1 ag inactive, MrgX1 antag inactive, RGS4 act valid 0 and RGS4 act ctr 0.
O=S(=O)(Nc1ccccc1)c1ccc(-c2csnn2)cc1 was read as RGS4 act -8.4*, RGS4 inh inactive, MrgX1 allo act inactive, MrgX1 ag inactive, MrgX1 antag inactive, RGS4 act valid 63* and RGS4 act ctr 84*.
O=C(NCc1ccccc1)c1ccc(C2SCC(=O)N2Cc2ccccc2)cc1 (stereo not given) was read as RGS4 act -7.9*, RGS4 inh inactive, MrgX1 allo act inactive, MrgX1 ag inactive, MrgX1 antag inactive, RGS4 act valid 88* and RGS4 act ctr 55*.
Screening O=C(Nc1ccc2c(c1)OCO2)c1cc(-c2cccnc2)nc2ccccc12 returned RGS4 act inactive, RGS4 inh inactive, MrgX1 allo act inactive, MrgX1 ag inactive and MrgX1 antag inactive.
For NC(=O)C1CCN(C(=O)CCC(=O)N2CCOc3ccc(Cl)cc32)CC1 the results were RGS4 act inactive, RGS4 inh inactive, MrgX1 allo act inactive, MrgX1 ag inactive and MrgX1 antag inactive.
`CC(=O)NC(=O)c1cnn(-c2ccccc2)c1N` gave RGS4 act -8.8*, RGS4 inh inactive, MrgX1 allo act inactive, MrgX1 ag inactive, MrgX1 antag inactive, RGS4 act valid 0 and RGS4 act ctr 0.
